Ends that are not written are not given here.
Tests used:
PNX antiserum = conditions: rabbit polyclonal antiserum; ref Phoenix Pharmaceuticals, Inc; cited from earlier work
[1] = tested on: Antibodies used in the EIA; experiment: Cross-reactivity of the antibodies used in the phoenixin EIA; assay type: binding
[2] = tested on: dispersed, primary rat pituitary cultures; experiment: Static incubation of dispersed anterior pituitary cells, hormone release; assay type: cell-based; conditions: for GnRH-stimulated LH release: female pituitary cultures, overnight (24-hour) pretreatment, then GnRH for one hour, Figure 3A and B
Procedure, shortened: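 Rat anterior pituitary cells were trypsin-dispersed and cultured 48 h in tubes (MEM, 10% horse serum, 37°C). Cultures were pretreated 24 h with medium or peptide fragments. Medium was replaced by M199 with 0.1% BSA, 2×10⁻⁵ M bacitracin and 20 mM HEPES, with the same pretreatment. Cells were incubated 30 or 60 min at 37°C ± GnRH, and the incubation was ended by centrifugation. LH was measured by RIA (RP-3 standards) as mean ± SEM.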

[3] = tested on: pituitary and ovary cell membranes; experiment: Preliminary binding of phoenixin-20 to pituitary and ovary cell membranes; design: species or system rat; conditions: data not shown; for displacement of phoenixin-20 binding: pituitary and ovary cell membranes, female rat donors
GnRH receptor [4] = experiment: RT-PCR of GnRH receptor mRNA in dispersed primary pituitary cell cultures; assay type: cell-based, rat
Procedure, shortened: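 Dispersed primary rat anterior pituitary cultures were pretreated overnight with the peptide: male cultures with or without GnRH, female cultures without GnRH. RNA was extracted and reverse-transcribed with oligo d(T) and MMLV RT. SYBR Green real-time PCR was run with primer efficiencies >85%. Changes were calculated by delta delta Ct, normalised to HPRT-1, and compared by t test.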

GnRH receptor [5] = experiment: RT-PCR of GnRH receptor message in alphaT3-1 gonadotroph cells; assay type: cell-based, mouse; conditions: alphaT3-1 cells; normalized to GAPDH; Figure 3E
Procedure, shortened: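 Mouse αT3-1 gonadotroph cells were exposed to the peptide. RNA was reverse-transcribed using oligo d(T) and MMLV reverse transcriptase. GnRH receptor message was quantified by SYBR Green real-time PCR with primer efficiencies >85%, using the delta delta Ct method with GAPDH normalisation. Groups were compared by t test.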

cFos = experiment: RT-PCR of cFos message in alphaT3-1 gonadotroph cells; assay type: cell-based, mouse; conditions: alphaT3-1 cells; not shown
male pituitary cells = experiment: LH release from similarly prepared male pituitary cells; assay type: cell-based, rat; conditions: Supplemental Figure 2
[6] = tested on: dispersed pituitary cells from random cycle, female donors; experiment: Dynamic; assay type: cell-based, rat; conditions: 1000nM phoenixin-20 for 24 hours
Procedure, shortened: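 Rat anterior pituitary cells from random-cycle females, trypsin-dispersed (0.1%), cultured 48 h at 37°C in MEM with 10% horse serum. Pretreated 24 h with medium or 1000nM amidated 20-residue peptide, resuspended in M199/0.1% BSA/bacitracin/20 mM HEPES; ~2 million cells perifused on Bio-Gel P2 columns (0.05 ml/min). Peptide present throughout. 5-min fractions: basal, 10 nM GnRH 50 min, medium 50 min, 60 mM KCl 10 min, medium 40 min. LH by RIA (RP-3 standards); mean ± SEM.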

DVQPPGLKVWSDPF-NH2 [phoenixin-14]
cross-reactivity with PNX antiserum in radioimmunoassay (PNX antiserum): 100% | cross-reaction with the antibodies used in the EIA [1]: 100% | GnRH-stimulated LH release [2]: potentiated

angiotensin II (DRVYIHPF; Angiotensin-2; UniProt P01019 25-32, looked up) [reference compound]
cross-reaction with the antibodies used in the EIA [1]: 0%

gonadotropin releasing hormone [gonadotropin-releasing hormone]
displacement of phoenixin-20 binding [3]: not displaced

phoenixin
GnRH receptor messenger RNA (GnRH receptor [4]; dispersed pituitary cultures pretreated with phoenixin, medium alone, Figure 3D): increased | GnRH receptor expression in the absence of GnRH (GnRH receptor [4]; primary pituitary cell cultures from female donors, Figure 3G): significantly increased | basal release of LH, ACTH, prolactin, growth hormone, or TSH ([2]; dispersed, primary rat pituitary cultures, data not shown): did not alter

phoenixin-20: 20 amino acid amidated form of phoenixin (AGIVQEDVQPPGLKVWSDPF-NH2; UniProt C0HLM6 47-66, looked up)
GnRH receptor message (GnRH receptor [5]): increase | cFos message (cFos): failed to attain significance | cross-reactivity with PNX antiserum in radioimmunoassay (PNX antiserum): 100% | specific binding to pituitary and ovary cell membranes ([3]; tissues from female rat donors, preliminary experiments): bound specifically | LH release compared to medium alone (male pituitary cells): no differences | ability of GnRH to upregulate the expression of GnRH receptor (GnRH receptor [4]; dispersed male anterior pituitary cell cultures, overnight pretreatment, Figure 3D): potentiated | LH release when GnRH was included in the perifusate ([6]; 10 nM GnRH, Figure 3C): significantly enhanced | basal LH release during perifusion ([6]; then perifusion columns, no GnRH): did not alter | cross-reaction with the antibodies used in the EIA [1]: 100% | GnRH-stimulated LH release [2]: potentiated

urocortin (DNPSLSIDLTFHLLRTLLELARTQSQRERAEQNRIIFDSV; ends and bridges not checked; UniProt P55089 83-122, looked up)
displacement of phoenixin-20 binding [3]: not displaced

Source: paper PMC3556183 (Journal of neuroendocrinology, 2013)
